Experimental findings from article PMC2652733 (Bioconjugate chemistry, 2009) are described below.

Data set [1] has as its system RIF tumors. In words: In vivo photosensitizing. Set-up: species or system C3H mice.
The test system of data set [2] is RIF tumor cells. Briefly: In vitro photosensitizing efficacy. In kind it is cell-based. As to conditions: for in vitro photosensitizing ability: lower light and drug doses, RIF cells; for in vitro photosensitizing ability (comparative): 24 h post-incubation, light dose 6.0 J/cm^2, drug concentration 1.0 μM and higher, 700 nm. The method in brief:
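RIF cells were grown in α-MEM with 10% FCS and plated at 5 × 10³ cells/well overnight. Test compound was added at varied concentrations for 24 h at 37°C in the dark, then replaced with drug-free medium. Cells were irradiated with a 700 nm dye laser (3.2 mW/cm², 0-6 J/cm²) and kept 48 h in the dark. MTT was added for 4 h, followed by DMSO and a 560 nm read. Survival was expressed as % of the drug-no-light control, with 4 replicate wells.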

A short description of data set [3]: Biodistribution of 124I-labeled compounds. The format is in vivo, C3H mice bearing RIF tumors. In a few lines: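 RIF cells (3 × 10⁵ in 30 μl complete α-MEM) were implanted s.c. in the axilla of C3H mice and grown to 4-5 mm diameter (~5 days). The 124I-labelled test compound, in saline with 10% ethanol, was given via tail vein at 50-200 μCi. Thyroid uptake was not blocked. 3-4 mice per time point were killed at 24-96 h. Organs, blood and tail were weighed and gamma-counted, giving %ID/g.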

[4] abbreviates: dose 2μmol/kg, 705 nm, 135 J/cm^2, 75 mW/cm^2.
[5] abbreviates: 24h PI, C3H mice bearing RIF tumors, i.v. 50-200 uCi.

Take `CCCCCCN1C(=O)C2=C(C)c3cc4[nH]c(cc5nc(cc6[nH]c(c(c2n3)C1=O)[C@@H](CCC(=O)OC)[C@@H]6C)C(C)=C5C(C)OCc1cccc(I)c1)c(C)c4CC` (stereo partly shown) [compound 4, 3-{1’- (3-iodobenzyloxy)ethyl}purpurin-18-N-hexylimide methyl ester]: in data set [1] (setting [4]), the “toxicity after PDT treatment” value is “toxic and all mice died within 24 h PDT treatment”. In addition, the “in vitro photosensitizing ability” value in data set [2] is recorded as “ineffective”.

Take `CCc1c(C)c2cc3nc(cc4[nH]c(c5c6nc(cc1[nH]2)C(C)=C6C(=O)C5)[C@@H](CCC(=O)OC)[C@@H]4C)C(C)=C3C(C)OCc1cccc(I)c1` (stereo partly shown) [compound 1, 3-{1’- (3-iodobenzyloxy)ethyl}pyropheophorbide-a methyl ester]: the “mice tumor free on day 60” value in data set [1] (dose 1.5 μmol/kg i.v., 665 nm, 135 J/cm^2, 75 mW/cm^2 at 24 h post injection, 5 mice/group) was 4/5.

For the compound “^124I- labeled analog of 3-{1’- (3-iodobenzyloxy)ethyl}purpurin-18-N-hexylimide methyl ester [compound 8]”, in data set [3] (setting [5]), the “liver uptake in comparison of the 124I-analog of pyropheophorbide 1” value is reported as 32 fold and the “spleen uptake in comparison of the 124I-analog of pyropheophorbide 1” value was 85 fold.

With `CCc1c(C)c2cc3nc(cc4[nH]c(c5c6nc(cc1[nH]2)C(C)=C6C(=O)N(Cc1cccc(I)c1)C5=O)[C@@H](CCC(=O)OC)[C@@H]4C)C(C)=C3C(C)OC` (stereo partly shown) [compound 10, 3-{1’- (methoxy)ethyl}purpurin-18-N-(3-iodo)benzylimide methyl ester], the “in vivo PDT efficacy, fold less effective over the lead compound 1” value in data set [1] (705 nm (10), 135 J/cm^2, 75 mW/cm^2, 24 h post-injection) was “at least 1.5 fold”. In addition, the “in vivo PDT activity compared with hexyl ether analog 5” value in data set [1] (doses of 1.0 and 2.5 mmol/kg, 705 nm, 135 J/cm^2, 75 mW/cm^2, 24 h post-injection) is given as “enhanced activity”. Moreover, the “in vitro photosensitizing ability (comparative)” value in data set [2] is “enhanced efficacy over the isomers 4 and 5”. In addition, the “tumor uptake (abstract statement)” value in data set [3] (methyl ether analog versus purpurinimide 5) is on record as “improved tumor uptake”.

On to `CCCCCCOC(C)C1=C(C)c2cc3[nH]c(c4c5nc(cc6[nH]c(cc1n2)c(C)c6CC)C(C)=C5C(=O)N(Cc1cccc(I)c1)C4=O)[C@@H](CCC(=O)OC)[C@@H]3C` (stereo partly shown) [compound 5, 3-{1’- (Hexyloxy)ethyl}purpurin-18-N-(3-iodo)benzylimide methyl ester], for which, in data set [1] (setting [4]), the “in vivo PDT activity” value is listed as “did not show any significant activity”. The “in vivo PDT activity” value in data set [1] (doses 2.5 and 3.0 μmol/kg, 705 nm, 135 J/cm^2, 75 mW/cm^2) is recorded as “quite effective”. Besides, in data set [2], the “in vitro photosensitizing ability (comparative)” value is reported as “more effective than the structural isomer 4” and the “in vitro photosensitizing ability” value was “ineffective”.
